Source: ChEMBL document CHEMBL4828732, “Synthesis and biological evaluation of selective survivin inhibitors derived from the MX-106 hydroxyquinoline scaffold” (Eur J Med Chem, 2021)
Calls of active or inactive are those of the source. No cut-off for these calls is given here.

Legend:
[1] = Metabolic stability of the compound in rat liver microsomes assessed as half life at 10 uM incubated for 10 mins in presence of NADPH by UPLC-MS analysis; format: ADME, Microsome
[2] = Resistance index, ratio of IC50 for antiproliferation activity against human MDA-MB-435/LCC6MDR cells to IC50 for antiproliferation activity against human MDA-MB-435 cells assessed as cell growth inhibition measured after 72 hrs by MTS assay; format: functional
A-375 [3] = assay: Downregulation of survivin protein expression in human A-375 cells at 10 uM measured after 24 hrs by Westernblot analysis; format: functional, cell-based
How it was run: (§1)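 A375 cells (2 × 10⁶ per 10-cm dish) attached overnight, then treated 24 h in DMEM with 1, 5 or 10 μM. Lysed in RIPA with protease/phosphatase inhibitors; protein measured by Bradford. 50 μg run on SDS-PAGE, transferred to PVDF, blocked in 5% milk, probed overnight at 4°C for survivin, cleaved PARP, cIAP1, XIAP, Livin, with HRP-GAPDH as loading control; ECL detection.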

MDA-MB-435/LCC6MDR1 = assay: cells; details: Homo sapiens, MDA-MB-435, 72 h
OVCAR-3 [4] = assay: cells; details: Homo sapiens, OVCAR-3, 72 h
[5] = Metabolic stability of the compound in rat liver microsomes assessed as clearance at 10 uM incubated for 10 mins in presence of NADPH by UPLC-MS analysis; format: ADME, Microsome
[6] = Metabolic stability of the compound in human liver microsomes assessed as clearance at 10 uM incubated for 240 mins in presence of NADPH by UPLC-MS analysis; details: 4 h
A-375 [7] = assay: Induction of apoptosis in human A-375 cells assessed as increase in cleaved PARP level after 24 hrs by Western blot analysis; format: functional, cell-based; how it was run: as §1
[8] = Metabolic stability of the compound in mouse liver microsomes assessed as clearance at 10 uM incubated for 10 mins in presence of NADPH by UPLC-MS analysis; format: ADME, Microsome
MDA-MB-453 = assay: cells; details: Homo sapiens, MDA-MB-453, 72 h
RPMI-7951 = assay: cells; details: Homo sapiens, RPMI-7951, 72 h
OVCAR-8 [9] = assay: cells; details: Homo sapiens, OVCAR-8, 72 h
SK-BR-3 = assay: cells; details: Homo sapiens, SK-BR-3, 72 h
MDA-MB-435 = assay: cells; details: Homo sapiens, MDA-MB-435, 72 h
A-375 [10] = assay: cells; details: Homo sapiens, A-375, 72 h
OVCAR-3 [11] = assay: Downregulation of survivin protein expression in human OVCAR-3 cells measured after 24 hrs by Westernblot analysis; format: functional, cell-based
How it was run: (§2)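 Ovarian cancer cells treated 24 h at 2 and 4 μM, or vehicle, in serum-free RPMI 1640. Lysed in RIPA with protease inhibitor; 100 μg protein per lane run on 10% SDS-PAGE, transferred to PVDF, blocked in 5% milk. Probed for survivin, MCL1 and GAPDH; HRP secondary with ECL detection.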

[12] = Toxicity in NSG mouse xenografted with human A-375 cells assessed as reduction in body weight at 40 mg/kg, ip administrated 3 times a week for 15 days; format: organism-based; details: in vivo, 360 h, time 15 day
OVCAR-8 [13] = details: Homo sapiens, dose 20.0 mg/kg, time 15.0 day
A-375 [14] = assay: Antitumor activity against human A-375 cells xenografted in NSG mouse assessed as reduction in tumor weight at 20 mg/kg, ip administrated 3 times a week for 15 days; format: functional; parameters: scale not given: the % may be the effect or the level left; details: time 15 day
A-375 [15] = assay: Downregulation of survivin protein expression in human A-375 cells measured after 24 hrs by Westernblot analysis; format: functional, cell-based; how it was run: as §1
[16] = Metabolic stability of the compound in human liver microsomes assessed as half life at 10 uM incubated for 10 mins in presence of NADPH by UPLC-MS analysis; format: ADME, Microsome
OVCAR-8 [17] = assay: Antitumor activity against luciferase-tagged human OVCAR-8 cells xenografted into left side ovarian bursa of NSG mouse assessed as reduction in number of metastatic tumor in kidney at 20 mg/kg, […] by histological analysis; format: functional, organism-based
OVCAR-8 [18] = assay: Antitumor activity against human OVCAR-8 cells xenografted in NSG mouse assessed as tumor weight at 20 mg/kg, ip administrated 3 times a week for 15 days; details: time 15 day
[19] = Toxicity in NSG mouse xenografted with human A-375 cells assessed as reduction in body weight at 20 mg/kg, ip administrated 3 times a week for 15 days; format: organism-based; details: in vivo, 360 h, time 15 day
A-375 [20] = assay: Induction of apoptosis in human A-375 cells assessed as increase in cleaved […] level after 24 hrs by Western blot analysis; format: functional, cell-based
A-375 [21] = assay: Antitumor activity against human A-375 cells xenografted in NSG mouse assessed as reduction in tumor weight at 40 mg/kg, ip administrated 3 times a week for 15 days; format: functional; parameters: scale not given: the % may be the effect or the level left; details: time 15 day
A-375 [22] = assay: Antitumor activity against human A-375 cells xenografted in NSG mouse assessed as tumor growth inhibition at 20 to 40 mg/kg, ip administrated 3 times a week for 15 days; format: functional, organism-based; details: dose 20-40 mg/kg, time 15.0 day
SK-OV-3 = assay: Downregulation of survivin protein expression in human SK-OV-3 cells measured after 24 hrs by Westernblot analysis; format: functional, cell-based; how it was run: as §2
OVCAR-8 [23] = assay: Downregulation of survivin protein expression in human OVCAR-8 cells measured after 24 hrs by Westernblot analysis; format: functional, cell-based; how it was run: as §2
OVCAR-8 [24] = assay: Antitumor activity against luciferase-tagged human OVCAR-8 cells xenografted into left side ovarian bursa of NSG mouse assessed as reduction in number of metastatic tumor in spleen at 20 mg/kg, […] by histological analysis; format: functional, organism-based
[25] = Toxicity in NSG mouse xenografted with human OVCAR-8 cells assessed as reduction in body weight at 20 mg/kg, ip administrated 3 times a week for 15 days; format: organism-based; details: in vivo, 360 h, time 15 day
OVCAR-8 [26] = assay: Antitumor activity against luciferase-tagged human OVCAR-8 cells xenografted into left side ovarian bursa of NSG mouse assessed as reduction in number of metastatic tumor in intestine at 20 mg/kg, ip administrated 3 times a week for 15 days by histological analysis; format: functional, organism-based; details: time 15.0 day
OVCAR-8 [27] = assay: Antitumor activity against luciferase-tagged human OVCAR-8 cells xenografted into left side ovarian bursa of NSG mouse assessed as reduction in number of metastatic tumor at 20 mg/kg, ip administrated 3 times a week for 15 days by histological analysis; details: time 15.0 day
OVCAR-8 [28] = assay: Antitumor activity against luciferase-tagged human OVCAR-8 cells xenografted into left side ovarian bursa of NSG mouse assessed as reduction in number of metastatic tumor in stomach at 20 mg/kg, ip administrated […] by histological analysis; format: functional, organism-based
[29] = Metabolic stability of the compound in mouse liver microsomes assessed as half life at 10 uM incubated for 10 mins in presence of NADPH by UPLC-MS analysis; format: ADME, Microsome

| t1/2 [1] [h] | IC50 (MDA-MB-435/LCC6MDR1) [nM] | IC50 (OVCAR-3 [4]) [nM] | CLH [5] [µL/min/mg] | CLH [6] [µL/min/mg] | CLH [8] [µL/min/mg] | IC50 (MDA-MB-453) [nM] | IC50 (RPMI-7951) [nM] | IC50 (OVCAR-8 [9]) [nM] | IC50 (SK-BR-3) [nM] | IC50 (MDA-MB-435) [nM] | IC50 (A-375 [10]) [nM] | t1/2 [16] [h] | Compound | Ratio IC50 [2] | Activity (A-375 [7]) | Activity (OVCAR-3 [11]) | Activity (SK-OV-3) | Activity (OVCAR-8 [23]) | other results |
| --- | --- | --- | --- | --- | --- | --- | --- | --- | --- | --- | --- | --- | --- | --- | --- | --- | --- | --- | --- |
| 2.5 | 1400 | 1300 | 9.2 | 3.2 | 5.5 | 500 | 700 | 2600 | 800 | 500 | 500 | – | CC(C)c1ccc(COCc2cc(-c3ccccc3)c(O)c3ncccc23)cc1 | 2.6 | Active | – | – | – | Activity (A-375 [3]): inactive |
| 1.6 | – | – | 14.2 | 15.7 | 21.6 | – | – | – | – | – | – | 1.5 | Oc1c(CN2CCCCC2)cc(Cn2ncc(-c3ccc(C(F)(F)F)cc3)n2)c2cccnc12 | – | Active | Active | Active | Active | Activity [12]: Non-Toxic; inhibition (OVCAR-8 [13]): Active; Activity (A-375 [14]): 32%; Activity (A-375 [15]): Dose-Dependent Effect; Activity (OVCAR-8 [17]): Active; tumor weight (OVCAR-8 [18]): 0.11 g; Activity [19]: Non-Toxic; Activity (A-375 [20]): Active; Activity (A-375 [21]): 55%; Activity (A-375 [22]): Dose-Dependent Effect; Activity (OVCAR-8 [24]): Active; Activity [25]: Non-Toxic; Activity (OVCAR-8 [26]): inactive; Activity (OVCAR-8 [27]): Active; Activity (OVCAR-8 [28]): Active |
| 0.9 | 900 | 800 | 24.8 | 10 | 24.3 | 2800 | 600 | 1300 | 2700 | 2600 | 600 | 2.3 | Oc1c(CN2CCCC2)cc(Cn2ncc(-c3cccc(Br)c3)n2)c2cccnc12 | 0.4 | – | Active | Active | Active | t1/2 [29]: 1 h |
